MT stabilizer = microtubule stabilization, imaging screen; HeLa tubulin immunostaining HCS, 24 h; share of cells brighter than vehicle mean+2SD; % tubulin-high responders, % at 10 µM; actives 0.83% (n = 200,000); AID 2205;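 active means plate Z-score above 3 for both tubulin-high and condensed-nucleus cell shares, with cell loss under 80%, at 10 µM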;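 further: anti alpha tubulin signal scored within the nucleus-defined area of each cell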
CHOP inhibitor = blocks CHOP induction under ER stress. AID 2732. actives 3.8% (n = 220,000). CHO-K1 CHOP-promoter luciferase, tunicamycin-induced, 15-18 h. inhibition, % at 10 µM;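 active means compounds that reduced the stress-induced luciferase reporter signal by more than about 70% of percent inhibition, limit read from the data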;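 further: 0% = tunicamycin plus vehicle and 100% = wells without tunicamycin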
Dynein cargo inh = blocks dynein driven cargo transport along microtubules. z-score, hits read low. 3617.4 mouse cells, GR-EGFP nuclear translocation imaging; test concentration mostly 20 µM; stimulated with dexamethasone, 1 µM; stronger effect = lower value. actives 0.47% (n = 220,000). AID 1381;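 active means plate z-score of nuclear minus cytoplasmic receptor signal below a set negative limit, without overly bright fluorescence or cell loss, cut at about -3.5 in these data, passing the limit was not always enough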;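 further: z-score of nuclear minus cytoplasmic ring GR-EGFP intensity difference per well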
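medium = tetracycline-free induction medium containing charcoal-stripped FBS | also added = 1.0 µM final dexamethasone stimulus | schedule = 48 h induction, 1 h compound, 30 min dex at 37 °C | technique = fixed, Hoechst-stained cells imaged at 10x for EGFP | measure = GR-EGFP nuclear translocation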
L major viab = Leishmania major promastigote growth inhibition; Leishmania major promastigotes, resazurin fluorescence viability; inhibition, % at 10 µM; actives 9% (n = 200,000); AID 1063; in the data active means inhibition above about 50%;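 further: promastigotes grown with compound for 44 hours at 28 °C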
b-catenin transl = beta-catenin nuclear translocation modulation; HeLa beta-catenin nuclear translocation, immunofluorescence imaging; nuclear translocation activity, % at 5 µM; actives 0.3% (n = 190,000);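 active means nuclear translocation activity above 50% at 5 µM, with a well cell count of 50 or more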;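 further: per-cell ratio of nuclear to cytoplasmic median beta-catenin stain intensity; plate controls were DMSO negative control for no effect and GSK-3 inhibitor IX positive control for full effect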
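System: HeLa cells, endogenous beta-catenin; compound dosing: 5 µM primary single dose, 0.1% DMSO, 0.02–20 µM confirmation series; incubation: 24 h compound exposure at 37°C, 5% CO2; signal: beta-catenin immunofluorescence imaging with DAPI; evaluation: % activation, nuclear-to-cytoplasmic median beta-catenin signal ratio per cell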
Autophagy mod = alters autophagy in cells. MEF GFP-LC3 puncta imaging; test concentration mostly 10 µM. calls only at 10 µM (by protocol). actives 0.98% (n = 190,000). AID 463193;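 active means percentage of spot-positive cells more than 3 SD above its plate mean, without a fluorescence outlier flag or 80% toxicity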;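 further: spot-positive cell cutoff set from DMSO-treated cells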
Starred values were filed as active, the others as inactive; i = inactive; nt = not tested or not shown; + = active, no number. Shown are actives, neighbours in structure and some others; about 12% of the full set was active somewhere.

SMILES	MT stabilizer	CHOP inhibitor	Dynein cargo inh	L major viab	b-catenin transl	Autophagy mod
COc1cc(C(=O)Nc2ccc(N3CCOCC3)cc2)ccc1OCc1c(C)noc1C	4	1	0.16	-2	-1	i
Cc1csc2c(N(C)CCO)ncnc12	nt	4	0.16	nt	0	nt
Cc1noc(C)c1-c1nnc(-c2ccc(C(F)(F)F)cc2)o1	nt	4	0.28	nt	4	nt
O=C(CCN1C(=O)c2cccc3cccc(c23)C1=O)Nc1ccccc1	2	-21	0.7	-2	1	i
Brc1ccccc1CN1CCC(N2CCCCC2)CC1	3	-17	-0.62	100*	-1	i
COc1ccc(C(=O)COC(=O)C2CCCN2C(=O)C23CC4CC(CC(C4)C2)C3)cc1 (stereo unspecified)	3	52	0.046	55*	0	i
O=C(CNc1ccc(Br)cc1)c1ccccc1	2	23	-0.54	6	1	i
CC1CN(C(=O)N[C@@H](Cc2ccccc2)C(=O)O)CC(C)O1 (stereo partly specified)	5	-26	0.29	80*	-2	i
CC1CN(C)C(C)C/C1=N\Oc1ccc([N+](=O)[O-])cc1 (stereo unspecified)	1	-19	0.33	16	4	i
CN(C)/C=N/c1cc(=O)[nH]c(=O)n1C	2	6	1.1	-7	nt	i
COC(=O)c1cnc(Oc2c(Cl)cc(N)cc2Cl)cc1C(F)(F)F	nt	-1	-1.4	nt	1	nt
COc1ccc(CCNS(=O)(=O)c2cc(C(=O)O)c(Cl)cc2Cl)cc1	3	36	-0.25	-6	-6	i
CC(=O)Nc1ccccc1C(=O)C(=O)Nc1cccc(C(=O)N2CC(C)CC(C)C2)c1 (stereo unspecified)	24	35	0.73	-6	-2	i
Cc1ccc(C(=O)NC2c3ccccc3-c3ccccc32)cc1	24*	5	-0.24	1	106*	i
CC(=O)c1c(C)[nH]c(C(=O)CSc2nnc(C)s2)c1C	1	24	0.43	4	0	i
CC(=O)Nc1cccc(C(=O)/C=C/c2ccc(C)cc2)c1	6	-39	-0.34	100*	3	i
CC(/C=C/C(=O)c1ccc(C)cc1)=C\c1ccccc1	3	91*	-0.72	1	0	i
Nc1ccc(C23CC4CC(CC(C4)C2)C3)cc1	2	75*	-0.5	10	0	i
Cc1[nH]c(=S)c(C#N)c2c1CCCC2	2	-3	0.17	1	6	i
Cc1ccc2nc(-c3ccc(NC(=O)CSc4nc(N)cc(=O)[nH]4)cc3)sc2c1	nt	73*	0.66	nt	0	nt
COc1ccccc1NC(=S)N1CCn2cccc2C1c1cccnc1 (stereo unspecified)	2	-23	0.02	78*	0	i
O=C(CN1C(=O)c2ccccc2S1(=O)=O)c1ccc2c(c1)OCCO2	nt	94*	1.2	nt	0	nt
Cc1cc(O)ccc1C1(c2ccc(O)cc2C)OC(=O)c2ccccc21	4	-2	-1.1	-7	6	i
Cc1ccc2c(c1)C(c1ccncc1)=NNC(c1ccc(C(C)C)cc1)=N2	8	98*	0.21	20	-1	i
CCCn1c(Nc2nc3ccccc3n2C)nc2ccccc21	5	18	3	29	-4	i
SMILES	MT stabilizer	CHOP inhibitor	Dynein cargo inh	L major viab	b-catenin transl	Autophagy mod
Cn1c(C(=O)OCC(=O)NCCc2ccccc2)cc2sccc21	1	33	-0.36	-6	0	i
CC(=O)c1cc(-c2ccccc2)n(CCC(=O)NC2CCCCC2)c1C	2	-7	0.66	83*	-2	i
C=CCN1C(=O)C(O)(CC(=O)c2ccc(OC)cc2OC)c2cc(Br)ccc21 (stereo unspecified)	2	5	1.3	74*	0	i
Cc1nc2c(C(=O)NCc3cccs3)cnn2c(C)c1Cc1ccccc1	4	43	0.46	54*	-1	i
Cc1ccc(S(=O)(=O)NC(C)C(c2cccs2)N2CCN(c3ccccc3)CC2)cc1 (stereo unspecified)	2	78*	-0.52	5	0	i
COc1ccc(CN2C=C3C(=O)C(C)(OC(=O)C4CCCC4)C(=O)C=C3C=C2c2ccsc2)cc1 (stereo unspecified)	nt	25	0.75	nt	50*	nt
CNC(=O)n1cc(C)c(-c2cccs2)n1	nt	-4	0.44	nt	1	nt
CS(=O)(=O)N(CC(=O)Nc1ccc2c(c1)OCO2)Cc1ccc(Cl)cc1	4	0	-0.94	21	1	i
O=C(OCCN=C1NS(=O)(=O)c2ccccc21)c1ccco1	2	0	-0.88	1	-2	i
O=C(c1cccc(S(=O)(=O)N2CCOCC2)c1)N1CCCCCC1	3	-3	1.6	-6	2	+
Cc1ccc(CN2CCN(/N=C/c3cc(Br)cc(Br)c3O)CC2)cc1	3	-18	1.1	51*	3	i
O=C(Nc1ccc(Cl)c(Cl)c1)N1CC=CCC1	4	-14	-0.3	85*	-4	i
O=C1C2ON(c3ccccc3)C(c3cccnc3)C2C(=O)N1c1ccccc1 (stereo unspecified)	6	10	0.14	-10	nt	i
CCOC(=O)C(=Cc1ccc(-c2ccsc2C(=O)OC)o1)C(=O)OCC	3	-42	0.087	30	nt	i
OC(COc1ccc2cc(Br)ccc2c1)CN1CCN(c2ccccn2)CC1 (stereo unspecified)	5	79*	-0.63	-1	nt	i
C=CCn1c(SCc2csc(C)n2)nc2sc3c(c2c1=O)CCC(C)C3 (stereo unspecified)	26*	35	-0.9	6	1	i
N=c1c2c(n(Cc3ccc(Cl)cc3)c3c1CCC3)CCC2	2	nt	-1.2	99*	nt	i
CN(Cc1cccs1)C(=O)Cn1cnc2ccccc2c1=O	2	6	-0.52	-4	-1	+
O=[N+]([O-])c1cccnc1Oc1ccc(F)cc1	nt	13	-0.21	nt	2	nt
Nc1ccccc1C(=O)N/N=C1\C2CN3CCN(C2)CC1(c1ccccc1)C3	1	-31	1.6	22	0	i

Assay outcomes as filed in PubChem.
